The source of these data is BindingDB's records for doi:10.1021/jm0003900 (Ferring Research Institute, 2001).

By Kd is commonly meant the concentration at which binding is half-saturated. Low readings indicate tighter binding, high ones weaker binding.

Each structure is given as a SMILES string. *1 amine or outer side, *2 acyl side, *3 side chain or, on linkers, in order; H or OH if unused. Where a SMILES comes first, the peptide text is derived from it. [ ]: non-standard residue; d: D form. Phe(4-NH(5-NH2triazol-3-yl)) = Nc1nc(Nc2ccc(C[C@H](N)C(=O)O)cc2)n[nH]1; X1 = Nc1nc(Nc2ccc(C[C@@H](N[*:1])C(=O)[*:2])cc2)n[nH]1; dPhe(4-Cl) = N[C@H](Cc1ccc(Cl)cc1)C(=O)O; d2Nal = N[C@H](Cc1ccc2ccccc2c1)C(=O)O; Lys(iPr) = CC(C)NCCCC[C@H](N)C(=O)O; d3Pal = N[C@H](Cc1cccnc1)C(=O)O

The assay has as its target T1, Gonadotropin-releasing hormone receptor (Homo sapiens, UniProt P30968).
T1 sequence (P30968 whole entry): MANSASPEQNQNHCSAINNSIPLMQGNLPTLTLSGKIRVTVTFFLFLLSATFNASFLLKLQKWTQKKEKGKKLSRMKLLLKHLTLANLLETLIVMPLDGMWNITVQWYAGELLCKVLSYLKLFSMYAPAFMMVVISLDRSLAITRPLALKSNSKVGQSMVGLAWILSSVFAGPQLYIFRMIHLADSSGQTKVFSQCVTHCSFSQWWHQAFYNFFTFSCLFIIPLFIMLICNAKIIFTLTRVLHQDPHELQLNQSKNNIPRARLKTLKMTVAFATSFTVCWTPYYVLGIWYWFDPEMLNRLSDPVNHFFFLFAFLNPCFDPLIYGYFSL
The assay can be described thus: Competitive antagonism of GnRH-induced response in the reporter gene assay. The gist of the method: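 Same HEK293 human GnRH receptor luciferase reporter cells. Seven-point GnRH curve (10 µM to 10 pM final) run in duplicate without or with four to five increasing compound concentrations (10 min preincubation, 37 °C), then 5 h and luminescence. GnRH EC50 at each level by four-parameter logistic fit, giving pA2; mean of two determinations in duplicate.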
Background: In a reporter assay the amount or activity of a reporter protein is the signal.

In turn, `CC(=O)N[C@H](Cc1ccc2ccccc2c1)C(=O)N[C@H](Cc1ccc(Cl)cc1)C(=O)N[C@H](Cc1cccnc1)C(=O)N[C@@H](CO)C(=O)N[C@@H](Cc1ccc(Nc2n[nH]c(N)n2)cc1)C(=O)N[C@H](Cc1ccc(Nc2n[nH]c(N)n2)cc1)C(=O)N[C@@H](CC(C)C)C(=O)N[C@@H](CCCCNC(C)C)C(=O)N1CCC[C@H]1C(=O)N[C@H](C)C(N)=O` [Ac-D-Nal-[D-(pCl)Phe]-D-Pal-Ser-[Aph(Atz)]-D-[Aph(Atz)]-Leu-ILys-Pro-DAla-NH2] (Ac-[d2Nal][dPhe(4-Cl)][d3Pal]S[Phe(4-NH(5-NH2triazol-3-yl))][X1]L[Lys(iPr)]P[dA]-NH2) gave a Kd of 1.58 nM. Next, `CC(=O)Nc1ccc(C[C@@H](NC(=O)[C@H](Cc2ccc(NC(=O)C3CNC(=O)N3)cc2)NC(=O)[C@H](CO)NC(=O)[C@@H](Cc2cccnc2)NC(=O)[C@@H](Cc2ccc(Cl)cc2)NC(=O)[C@@H](Cc2ccc3ccccc3c2)NC(C)=O)C(=O)N[C@@H](CC(C)C)C(=O)N[C@@H](CCCCNC(C)C)C(=O)N2CCC[C@H]2C(=O)N[C@H](C)C(N)=O)cc1` (stereo partly drawn) [Ac-D-Nal-[D-(pCl)Phe]-D-Pal-Ser-[Aph(Imz)]-D-[Aph(Ac)]-Leu-ILys-Pro-DAla-NH2]: 0.631 nM.
